Measured values published in ChEMBL document CHEMBL1629437, “A novel PET marker for in vivo quantification of myelination” (Bioorg Med Chem, 2010).
The source made the active and inactive calls.

Assays:
Mus musculus [1] = species on record: Mus musculus; test: Binding affinity to myelin sheath in Plp-Akt-DD transgenic mouse corpus callosum at 10 uM after 20 mins; assay type: tissue-based; details: tested as the 11C-labelled form
Mus musculus [2] = test: In vivo binding affinity to myelin sheath in Plp-Akt-DD transgenic mouse corpus callosum at 25 mg/kg, iv after 30 mins by fluorescent microscopic analysis; assay type: functional, organism-based; design: dose 25 mg/kg; details: tested as the 11C-labelled form
Method in brief: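 Anesthetized Plp-Akt-DD mice and control littermates received MeDAS, 25 mg/kg (about 0.5 mg), by tail vein. After 30 min they were perfused with saline and then 4% PFA. Brains were postfixed overnight, cryoprotected in 30% sucrose and cut into 10 μm cryosections. Sections were imaged directly by fluorescence microscopy, with Black-Gold staining done for comparison.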

Mus musculus [3] = species on record: Mus musculus; test: Binding affinity to myelin sheath in Plp-Akt-DD transgenic mouse corpus callosum by fluorescence assay; assay type: tissue-based
Method in brief: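 Perfusion-fixed (4% PFA) brains from Plp-Akt-DD mice and wild-type SWR/J littermates (5 months old) were cut into 10 μm coronal cryosections and stained in vitro with 10 μM MeDAS. Fluorescence was imaged in the corpus callosum from the midline to below the apex of the cingulum, 8 images per mouse, 20× objective. Images were thresholded against Black-Gold reactivity and intensity was expressed relative to WT set at 100. n = 4, unpaired Student's t-test.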

[4] = Drug uptake in Swiss-Webster mouse corpus callosum at 111 MBq, iv after 20 mins by magnetic resonance imaging analysis; assay type: ADME, organism-based; details: in vivo
Liver [5] = test: Biodistribution in Swiss-Webster mouse liver at 3.7 MBq, iv after 60 mins; assay type: ADME, organism-based; details: in vivo, 1 h
Method in brief: (§1)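 About 3.7 MBq (100 μCi) of [11C]MeDAS was given by tail vein to Swiss-Webster mice, which were euthanized by cardiac excision at 5, 30 and 60 min. Heart, liver, spleen, lung, kidney, stomach and intestine were removed and counted in an automatic gamma well-counter. Results are %ID/organ, n = 3, mean ± SD.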

Brain [6] = test: Drug uptake in Swiss-Webster mouse brain at 111 MBq, iv after 20 mins by autoradiography; assay type: ADME, organism-based; details: in vivo
Intestine [7] = test: Biodistribution in Swiss-Webster mouse intestine at 3.7 MBq, iv after 5 mins; assay type: ADME, organism-based; details: in vivo; method in brief: as §1
Brain [8] = test: Biodistribution in Swiss-Webster mouse brain at 3.7 MBq, iv after 30 mins; assay type: ADME, organism-based; details: in vivo, 0.5 h
Method in brief: (§2)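 [11C]MeDAS, up to 3.7 MBq (100 μCi), was injected into the tail vein of Swiss-Webster mice (20-25 g). Brains were removed at 5, 30 and 60 min, weighed and gamma-counted. Decay-corrected uptake is given as %ID/organ, n = 3, mean ± SD.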

Kidney [9] = test: Biodistribution in Swiss-Webster mouse kidney at 3.7 MBq, iv after 60 mins; assay type: ADME, organism-based; details: in vivo, 1 h; method in brief: as §1
Lung [10] = test: Biodistribution in Swiss-Webster mouse lung at 3.7 MBq, iv after 30 mins; assay type: ADME, organism-based; details: in vivo, 0.5 h; method in brief: as §1
Stomach [11] = test: Biodistribution in Swiss-Webster mouse stomach at 3.7 MBq, iv after 5 mins; assay type: ADME, organism-based; details: in vivo; method in brief: as §1
Liver [12] = test: Biodistribution in Swiss-Webster mouse liver at 3.7 MBq, iv after 30 mins; assay type: ADME, organism-based; details: in vivo, 0.5 h; method in brief: as §1
Heart [13] = test: Biodistribution in Swiss-Webster mouse heart at 3.7 MBq, iv after 5 mins; assay type: ADME, organism-based; details: in vivo; method in brief: as §1
Kidney [14] = test: Biodistribution in Swiss-Webster mouse kidney at 3.7 MBq, iv after 30 mins; assay type: ADME, organism-based; details: in vivo, 0.5 h; method in brief: as §1
Kidney [15] = test: Biodistribution in Swiss-Webster mouse kidney at 3.7 MBq, iv after 5 mins; assay type: ADME, organism-based; details: in vivo; method in brief: as §1
[16] = Drug uptake in Swiss-Webster mouse corpus callosum at 111 MBq, iv after 20 mins by magnetic resonance imaging analysis in presence of BDB; assay type: ADME, organism-based; details: in vivo
Brain [17] = test: Biodistribution in Swiss-Webster mouse brain at 3.7 MBq, iv after 60 mins; assay type: ADME, organism-based; details: in vivo, 1 h; method in brief: as §2
Intestine [18] = test: Biodistribution in Swiss-Webster mouse intestine at 3.7 MBq, iv after 30 mins; assay type: ADME, organism-based; details: in vivo, 0.5 h; method in brief: as §1
Lung [19] = test: Biodistribution in Swiss-Webster mouse lung at 3.7 MBq, iv after 5 mins; assay type: ADME, organism-based; details: in vivo; method in brief: as §1
Spleen [20] = test: Biodistribution in Swiss-Webster mouse spleen at 3.7 MBq, iv after 30 mins; assay type: ADME, organism-based; details: in vivo, 0.5 h; method in brief: as §1
Stomach [21] = test: Biodistribution in Swiss-Webster mouse stomach at 3.7 MBq, iv after 60 mins; assay type: ADME, organism-based; details: in vivo, 1 h; method in brief: as §1
[22] = Drug uptake in Swiss-Webster mouse corpus callosum at 111 MBq, iv; details: in vivo
Spleen [23] = test: Biodistribution in Swiss-Webster mouse spleen at 3.7 MBq, iv after 5 mins; assay type: ADME, organism-based; details: in vivo; method in brief: as §1
Intestine [24] = test: Biodistribution in Swiss-Webster mouse intestine at 3.7 MBq, iv after 60 mins; assay type: ADME, organism-based; details: in vivo, 1 h; method in brief: as §1
Spleen [25] = test: Biodistribution in Swiss-Webster mouse spleen at 3.7 MBq, iv after 60 mins; assay type: ADME, organism-based; details: in vivo, 1 h; method in brief: as §1
[26] = Octanol-water partition coefficient, log P of the compound at pH 7.4; assay type: physicochemical
Method in brief: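 [11C]MeDAS (about 500,000 cpm, >98% radiochemical purity) was partitioned between n-octanol and phosphate buffer (pH 7.40) by vortexing 3 min at room temperature, then centrifuged at 3500 rpm for 5 min. The octanol layer was re-partitioned until values were consistent. logP = log of cpm/g octanol over cpm/g buffer, in triplicate.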

Brain [27] = test: Biodistribution in Swiss-Webster mouse brain at 3.7 MBq, iv after 5 mins; assay type: ADME, organism-based; details: in vivo; method in brief: as §2
Heart [28] = test: Biodistribution in Swiss-Webster mouse heart at 3.7 MBq, iv after 60 mins; assay type: ADME, organism-based; details: in vivo, 1 h; method in brief: as §1
Heart [29] = test: Biodistribution in Swiss-Webster mouse heart at 3.7 MBq, iv after 30 mins; assay type: ADME, organism-based; details: in vivo, 0.5 h; method in brief: as §1
[30] = Drug uptake in Plp-Akt-DD transgenic mouse corpus callosum 7.4 MBq, iv after 90 mins by microPET imaging analysis; details: in vivo, 1.5 h
Brain [31] = test: Drug uptake in Plp-Akt-DD transgenic mouse brain at 7.4 MBq, iv after 90 mins by microPET imaging analysis; details: in vivo, 1.5 h
Stomach [32] = test: Biodistribution in Swiss-Webster mouse stomach at 3.7 MBq, iv after 30 mins; assay type: ADME, organism-based; details: in vivo, 0.5 h; method in brief: as §1
Lung [33] = test: Biodistribution in Swiss-Webster mouse lung at 3.7 MBq, iv after 60 mins; assay type: ADME, organism-based; details: in vivo, 1 h; method in brief: as §1
Liver [34] = test: Biodistribution in Swiss-Webster mouse liver at 3.7 MBq, iv after 5 mins; assay type: ADME, organism-based; details: in vivo; method in brief: as §1

## CNc1ccc(/C=C/c2ccc(N)cc2)cc1
Mus musculus [1]
  Drug uptake: Active
Mus musculus [2]
  Drug uptake: Active
Mus musculus [3]
  Drug uptake: Active

## [11CH3]Nc1ccc(/C=C/c2ccc(N)cc2)cc1
[4]
  Drug uptake: Active
Liver [5]
  Drug uptake: 7.75 %ID
Brain [6]
  Drug uptake: Active
Intestine [7]
  Drug uptake: 0.42 %ID
Brain [8]
  Drug uptake: 1.05 %ID
Kidney [9]
  Drug uptake: 1.78 %ID
Lung [10]
  Drug uptake: 0.76 %ID
Stomach [11]
  Drug uptake: 1 %ID
Liver [12]
  Drug uptake: 10.83 %ID
Heart [13]
  Drug uptake: 0.4 %ID
Kidney [14]
  Drug uptake: 2 %ID
Kidney [15]
  Drug uptake: 2.69 %ID
[16]
  Drug uptake: Not Active
Brain [17]
  Drug uptake: 1.37 %ID
Intestine [18]
  Drug uptake: 0.65 %ID
Lung [19]
  Drug uptake: 0.85 %ID
Spleen [20]
  Drug uptake: 0.39 %ID
Stomach [21]
  Drug uptake: 1.21 %ID
[22]
  Drug uptake: Active
Spleen [23]
  Drug uptake: 0.28 %ID
Intestine [24]
  Drug uptake: 1.74 %ID
Spleen [25]
  Drug uptake: 0.9 %ID
[26]
  logD: 2.25
Brain [27]
  Drug uptake: 2.56 %ID
Heart [28]
  Drug uptake: 0.75 %ID
Heart [29]
  Drug uptake: 0.33 %ID
[30]
  Drug uptake: Active
Brain [31]
  Drug uptake: Active
Stomach [32]
  Drug uptake: 0.67 %ID
Lung [33]
  Drug uptake: 1.2 %ID
Liver [34]
  Drug uptake: 15.86 %ID
